{"source": "ChEMBL document CHEMBL2146467", "about": "“Generation and exploration of new classes of antitubercular agents: The optimization of oxazolines, oxazoles, thiazolines, thiazoles to imidazo[1,2-a]pyridines and isomeric 5,6-fused scaffolds” (Bioorg Med Chem, 2012)", "key": {"[1]": {"system": "Mycobacterium tuberculosis", "assay": "Antimycobacterial activity against Mycobacterium tuberculosis H37Rv ATCC 27294 culture in GAS media after 7 days by microplate alamar blue assay", "format": "functional", "details": "H37Rv ATCC 27294, 168 h", "in_short": "(§1)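 Replicating Mtb H37Rv. The MIC is the concentration that inhibits growth of 90% of organisms. Media by line: GAS is glycerol-alanine-salts. GAST is iron-deficient glycerol-alanine-salts with Tween 80. 7H12 is 7H9 broth base with BSA, casein hydrolysate, catalase and palmitic acid. Values are reported in μM.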"}, "[2]": {"system": "Mycobacterium tuberculosis", "assay": "Antimycobacterial activity against Mycobacterium tuberculosis H37Rv ATCC 27294 culture in GAST media after 7 days by microplate alamar blue assay", "format": "functional", "details": "H37Rv ATCC 27294, 168 h", "in_short": "as §1"}, "[3]": {"system": "Mycobacterium tuberculosis", "assay": "Antimycobacterial activity against Mycobacterium tuberculosis H37Rv ATCC 27294 culture in 7H12 media after 7 days by microplate alamar blue assay", "format": "functional", "details": "H37Rv ATCC 27294, 168 h", "in_short": "as §1"}, "[4]": {"system": "Mycobacterium tuberculosis", "assay": "microbe, parasite or virus in culture", "format": "functional", "details": "H37Rv"}, "Vero": {"system": "Vero", "assay": "Cytotoxicity against african green monkey Vero cells after 72 hrs by CellTiter assay", "format": "cell-based", "details": "Chlorocebus sabaeus"}, "[5]": {"assay": "Chemical stability in simulated gastric fluid assessed as compound remaining at 50 uM after 15 mins by LC/MS analysis", "format": "physicochemical", "details": "read-out: Stability"}, "[6]": {"assay": "Metabolic stability in Sprague-Dawley rat liver microsomes assessed as compound remaining at 20 uM after 15 mins by LC/MS analysis", "format": "ADME, Microsome", "details": "read-out: Stability"}, "[7]": {"system": "Mycobacterium tuberculosis", "assay": "Antimycobacterial activity against drug-sensitive Mycobacterium tuberculosis isolate 2 after 14 days", "format": "functional", "details": "isolate 2, 336 h"}, "[8]": {"system": "Mycobacterium tuberculosis", "assay": "Antimycobacterial activity against isoniazid-,rifampin-,ethambutol-,kanamycin-,paraaminosalicylic acid-resistant Mycobacterium tuberculosis after 14 days", "format": "functional", "details": "336 h"}, "Mycobacterium kansasii": {"system": "Mycobacterium kansasii", "assay": "Antimycobacterial activity against Mycobacterium kansasii", "format": "functional"}, "Mycobacterium avium": {"system": "Mycobacterium avium", "assay": "Antimycobacterial activity against Mycobacterium avium", "format": "functional"}, "Staphylococcus aureus": {"system": "Staphylococcus aureus", "assay": "Antibacterial activity against Staphylococcus aureus", "format": "functional"}, "Escherichia coli": {"system": "Escherichia coli", "assay": "Antibacterial activity against Escherichia coli", "format": "functional"}, "[9]": {"system": "Mycobacterium tuberculosis", "assay": "Antimycobacterial activity against drug-sensitive Mycobacterium tuberculosis isolate 1 after 14 days", "format": "functional", "details": "isolate 1, 336 h"}, "[10]": {"system": "Mycobacterium tuberculosis", "assay": "Antimycobacterial activity against isoniazid-,rifampin-,ethambutol-,pyrazinamide-,streptomycin-,kanamycin-,paraaminosalicylic acid-resistant Mycobacterium tuberculosis after 14 days", "format": "functional", "details": "336 h"}}, "data": [{"molecule": "O=C(OCc1ccccc1)[C@@H]1COC(c2ccccc2)=N1", "values": [{"measurement": "MIC90", "setting": "[1]", "value": 4.9, "unit": "µM"}, {"measurement": "MIC90", "setting": "[2]", "value": 4.4, "unit": "µM"}, {"measurement": "MIC90", "setting": "[3]", "value": 16.6, "unit": "µM"}, {"measurement": "MIC90", "setting": "[4]", "value": 63, "unit": "µM"}, {"measurement": "IC50", "setting": "Vero", "value": "> 128", "unit": "µM"}, {"measurement": "remaining at 0.25 h, 50 µM", "setting": "[5]", "value": 1.7, "unit": "%"}, {"measurement": "remaining at 0.25 h, 20 µM", "setting": "[6]", "value": 2.8, "unit": "%"}]}, {"molecule": "O=C(OCc1ccccc1)c1coc(-c2ccccc2)n1", "values": [{"measurement": "MIC90", "setting": "[1]", "value": 5.7, "unit": "µM"}, {"measurement": "MIC90", "setting": "[2]", "value": 0.49, "unit": "µM"}, {"measurement": "MIC90", "setting": "[3]", "value": 3.9, "unit": "µM"}, {"measurement": "MIC90", "setting": "[4]", "value": 37, "unit": "µM"}, {"measurement": "remaining at 0.25 h, 50 µM", "setting": "[5]", "value": 1.8, "unit": "%"}, {"measurement": "remaining at 0.25 h, 20 µM", "setting": "[6]", "value": 2.7, "unit": "%"}, {"measurement": "MIC90", "setting": "[7]", "value": 2.2, "unit": "µM"}, {"measurement": "MIC90", "setting": "[8]", "value": 1.1, "unit": "µM"}]}, {"molecule": "Cc1ccn2c(C(=O)NCc3ccccc3)c(C)nc2c1", "values": [{"measurement": "MIC90", "setting": "[1]", "value": 0.7, "unit": "µM"}, {"measurement": "MIC90", "setting": "[2]", "value": 2, "unit": "µM"}, {"measurement": "MIC90", "setting": "[3]", "value": 2.3, "unit": "µM"}, {"measurement": "MIC90", "setting": "[4]", "value": 54, "unit": "µM"}, {"measurement": "IC50", "setting": "Vero", "value": "> 128", "unit": "µM"}, {"measurement": "remaining at 0.25 h, 50 µM", "setting": "[5]", "value": 100, "unit": "%"}, {"measurement": "remaining at 0.25 h, 20 µM", "setting": "[6]", "value": 90, "unit": "%"}, {"measurement": "MIC", "setting": "Mycobacterium kansasii", "value": 1.3, "unit": "µM"}, {"measurement": "MIC", "setting": "Mycobacterium avium", "value": 1.3, "unit": "µM"}, {"measurement": "MIC", "setting": "Staphylococcus aureus", "value": "> 50", "unit": "µM"}, {"measurement": "MIC", "setting": "Escherichia coli", "value": "> 50", "unit": "µM"}]}, {"molecule": "O=C(OCc1ccccc1)c1csc(-c2ccccc2)n1", "values": [{"measurement": "MIC90", "setting": "[1]", "value": 6, "unit": "µM"}, {"measurement": "MIC90", "setting": "[2]", "value": 6.2, "unit": "µM"}, {"measurement": "MIC90", "setting": "[3]", "value": 7.2, "unit": "µM"}, {"measurement": "IC50", "setting": "Vero", "value": "> 128", "unit": "µM"}, {"measurement": "MIC90", "setting": "[7]", "value": 8.5, "unit": "µM"}, {"measurement": "MIC90", "setting": "[8]", "value": 4.2, "unit": "µM"}]}, {"molecule": "O=C(OCc1ccccc1)c1cc(-c2ccccc2)on1", "values": [{"measurement": "MIC90", "setting": "[1]", "value": 2.2, "unit": "µM"}, {"measurement": "MIC90", "setting": "[3]", "value": 0.8, "unit": "µM"}, {"measurement": "MIC90", "setting": "[4]", "value": 28, "unit": "µM"}, {"measurement": "IC50", "setting": "Vero", "value": "> 50", "unit": "µM"}]}, {"molecule": "Cc1ccn2c(C(=O)OCc3ccccc3)c(-c3ccccc3)nc2c1", "values": [{"measurement": "MIC90", "setting": "[1]", "value": "< 0.195", "unit": "µM"}, {"measurement": "MIC90", "setting": "[3]", "value": "< 0.195", "unit": "µM"}, {"measurement": "MIC90", "setting": "[4]", "value": 21.7, "unit": "µM"}, {"measurement": "IC50", "setting": "Vero", "value": "> 50", "unit": "µM"}]}, {"molecule": "Cc1ccn2c(C(=O)NCc3ccccc3)c(-c3ccccc3)nc2c1", "values": [{"measurement": "MIC90", "setting": "[1]", "value": 0.6, "unit": "µM"}, {"measurement": "MIC90", "setting": "[3]", "value": 2.9, "unit": "µM"}, {"measurement": "MIC90", "setting": "[4]", "value": "> 50", "unit": "µM"}, {"measurement": "IC50", "setting": "Vero", "value": "> 50", "unit": "µM"}]}, {"molecule": "Cc1ccn2c(C(=O)OCc3ccccc3)c(C)nc2c1", "values": [{"measurement": "MIC90", "setting": "[1]", "value": "< 0.195", "unit": "µM"}, {"measurement": "MIC90", "setting": "[3]", "value": "< 0.195", "unit": "µM"}, {"measurement": "MIC90", "setting": "[4]", "value": 34.8, "unit": "µM"}, {"measurement": "IC50", "setting": "Vero", "value": "> 50", "unit": "µM"}, {"measurement": "MIC90", "setting": "[9]", "value": "< 0.04", "unit": "µM"}, {"measurement": "MIC90", "setting": "[7]", "value": "< 0.04", "unit": "µM"}, {"measurement": "MIC90", "setting": "[10]", "value": "< 0.04", "unit": "µM"}, {"measurement": "MIC90", "setting": "[8]", "value": "< 0.04", "unit": "µM"}]}, {"molecule": "O=C(Nc1ccccc1)c1coc(-c2ccccc2)n1", "values": [{"measurement": "MIC90", "setting": "[1]", "value": 11, "unit": "µM"}, {"measurement": "MIC90", "setting": "[2]", "value": 28, "unit": "µM"}, {"measurement": "MIC90", "setting": "[4]", "value": 50, "unit": "µM"}, {"measurement": "IC50", "setting": "Vero", "value": "> 128", "unit": "µM"}]}, {"molecule": "NNC(=O)c1ccncc1", "note": "[ISONIAZID]", "values": [{"measurement": "MIC90", "setting": "[1]", "value": 0.22, "unit": "µM"}, {"measurement": "MIC90", "setting": "[3]", "value": 0.37, "unit": "µM"}, {"measurement": "MIC90", "setting": "[4]", "value": "> 512", "unit": "µM"}, {"measurement": "IC50", "setting": "Vero", "value": "> 128", "unit": "µM"}]}, {"molecule": "O=[N+]([O-])c1cn2c(n1)OC[C@@H](OCc1ccc(OC(F)(F)F)cc1)C2", "note": "[PRETOMANID]", "values": [{"measurement": "MIC90", "setting": "[9]", "value": 0.45, "unit": "µM"}, {"measurement": "MIC90", "setting": "[7]", "value": "> 13.9", "unit": "µM"}, {"measurement": "MIC90", "setting": "[10]", "value": 0.45, "unit": "µM"}, {"measurement": "MIC90", "setting": "[8]", "value": 0.45, "unit": "µM"}]}]}
